Experimental data gathered from unrelated publications.
Target: Ephrin type-A receptor 2 (EPHA2, Homo sapiens, UniProt P29317)

Structure (SMILES) | read-out | action | method | tested at | measurement | value
Cn1cc(-c2cc(F)cc(N3CCn4c(cc5c4CCCC5)C3=O)c2CO)cc(Nc2ccc(N3CCN(C4COC4)CC3)cn2)c1=O | enzyme activity | inhibitor | – | 0.1 µM | inhibition | -1%
O=c1[nH]c2ccccc2n1C1CCN(Cc2ccc(-c3[nH]c4cc5ncnc5cc4nc3-c3ccccc3)cc2)CC1 | cell-free assay | – | – | 0.5 µM | remaining signal | 103%
Cn1cc(-c2cccc(N3CCc4c(sc5c4CC(C)(C)C5)C3=O)c2CO)cc(Nc2ccncn2)c1=O | enzyme activity | inhibitor | – | 1 µM | inhibition | 16%
Nc1ncc(-c2nc(N3CCOCC3)nc(N3CCOCC3)n2)c(C(F)F)n1 | cell-free assay | – | competition with immobilised ligand | 10 µM | remaining binding | 94%
Cn1cncc1[C@@](O)(COc1ccc(C#N)cc1-c1ccc(OC(F)(F)F)cc1)c1ccc(C#N)cc1 | cell-free assay | – | competition with immobilised ligand | 1 µM | remaining binding | 89%
COc1cc(Nc2ncc(F)c(Nc3ccc4c(n3)NC(=O)C(C)(C)O4)n2)cc(OC)c1OC | binding | – | competition with immobilised ligand | 10 µM | inhibition | 90%
Cc1nn(C)cc1-c1nc2c(N3CCN(Cc4ccc(Cl)cc4)CC3)c(Cl)cnc2[nH]1 | binding | – | competition with immobilised ligand | 1 µM | remaining binding | 100%
N#CC1(c2ccccn2)CCN(Cc2cc(C(=O)O)c(=O)n3ccccc23)CC1 | cell-free assay | – | competition with immobilised ligand | 1 µM | remaining binding | 83%
CC(C)(C)c1cc(C=C(C#N)C#N)cc(Br)c1O | enzyme activity | inhibitor | – | 0.5 µM | remaining activity | 105%
COc1ncccc1-c1cnn2ccc(N3CCN(C(=O)OC(C)C)CC3)nc12 | binding | – | competition with immobilised ligand | 1 µM | remaining binding | 79%
